Results on one compound are retold here after ChEMBL document CHEMBL1143779, “Antiviral 2,5-disubstituted imidazo[4,5-c]pyridines: from anti-pestivirus to anti-hepatitis C virus activity” (Bioorg Med Chem Lett, 2007).

What is called CC50 is the concentration that lowers cell viability or growth by half. The low end stands for harm at low concentration, the high end for better tolerance by the cells. By EC50 is commonly meant the midpoint of the concentration-response curve.

The nature of data set [1]: Cytotoxicity against MDBK cells. Type of data set: cell-based, Bos taurus. The conditions noted are these: cattle. A digest of the protocol: (§1)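 MDBK or Huh 5-2 cells seeded at 5 · 10³ cells/well in MEM-FCS; serial compound dilutions added 24 h later. Read-out OD490 nm, expressed as OD treated/OD untreated control.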
For another data set, the system named is MDBK. In words: Selectivity index, ratio of CC50 for MDBK cells to EC50 for BVDV. Type of data set: functional.
Data set [2] has as its system Bovine viral diarrhea virus 1. The data set is described as follows: Antiviral activity against BVDV in MDBK cells assessed as reduction of virus-induced cytopathic effect. Type of data set: functional, organism-based. To be noted: Bovine viral diarrhea virus isolates and strains. For orientation: Protection from cytopathic effect is a common read-out in antiviral testing.

Data set [3] in a line: Cytotoxicity against Huh 5-2 cells. The conditions noted are these: human. The data set is classed as cell-based. A digest of the protocol: as §1
A short description of data set [4]: Selectivity index, ratio of CC50 for Huh 5-2 cells to EC50 for HCV. The data set is classed as functional.
In another data set the test system is Hepatitis C virus. In words: Antiviral activity against HCV in Huh 5-2 cells assessed as […]. Type of data set: functional, organism-based, Hepacivirus hominis. Summed up:
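Huh 5-2 cells were seeded at 5×10³/well in complete DMEM with G418. After 24 h at 37 °C (5% CO₂), the medium was replaced with threefold serial compound dilutions in DMEM without G418 and incubated for 4 days. Values are means of 4–6 independent experiments.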

The source made the active and inactive calls. The calls are words filed in the database; no cut-off is given here.

Turning to `Brc1ccc(Cn2ccc3nc(CCCCc4ccccc4)nc-3c2)cc1`, the CC50 worked out at 5 µM in data set [1] and 2.2 µM in data set [3]. Further, the result (in the data set with MDBK; in data set [4]) was inactive. Moreover, the results for the EC50 (in data set [2]; in the data set with Hepatitis C virus) were over 5 µM and over 2.2 µM, respectively.
